One block for each compound: values may come before it.
Key:
[1] = Displacement of [125I]TZDM from amyloid beta (1 to 40) aggregates after 2 hrs by gamma counting
How it was run: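 Competition binding against [125I]TZDM as radiolabeled standard, using Aβ1–40 aggregates; run in triplicate, results as mean ± SD.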

Lung [2] = experiment: Biodistribution in Kunming mouse lung at 1 uCi, iv after 15 mins by gamma counting; type: ADME, organism-based; conditions: in vivo, 0.25 h
How it was run: (§1)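 125I-labeled tracer given intravenously to normal mice. Organs and blood were sampled at 2, 15, 30, 60, 120 and 240 min after injection. Uptake is expressed as % ID/g, averaged over 5 mice ± SD.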

Heart [3] = experiment: Biodistribution in Kunming mouse heart at 1 uCi, iv after 15 mins by gamma counting; type: ADME, organism-based; conditions: in vivo, 0.25 h; how it was run: as §1
Muscle tissue [4] = experiment: Biodistribution in Kunming mouse muscle at 1 uCi, iv after 120 mins by gamma counting; type: ADME, organism-based; conditions: in vivo, 2 h; how it was run: as §1
Spleen [5] = experiment: Biodistribution in Kunming mouse spleen at 1 uCi, iv after 60 mins by gamma counting; type: ADME, organism-based; conditions: in vivo, 1 h
How it was run: (§2)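 Radioiodinated tracers given intravenously to normal mice; organs taken at 2, 15, 30, 60, 120 and 240 min after injection. Uptake expressed as % ID/g, mean ± SD of 5 mice; stomach values carry a table footnote.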

Blood [6] = experiment: Biodistribution in Kunming mouse blood at 1 uCi, iv after 120 mins by gamma counting; type: ADME, organism-based; conditions: in vivo, 2 h; how it was run: as §1
Lung [7] = experiment: Biodistribution in Kunming mouse lung at 1 uCi, iv after 60 mins by gamma counting; type: ADME, organism-based; conditions: in vivo, 1 h; how it was run: as §1
Stomach [8] = experiment: Biodistribution in Kunming mouse stomach assessed per organ at 1 uCi, iv after 30 mins by gamma counting; type: ADME, organism-based; conditions: in vivo, 0.5 h; how it was run: as §2
Blood [9] = experiment: Biodistribution in Kunming mouse blood at 1 uCi, iv after 60 mins by gamma counting; type: ADME, organism-based; conditions: in vivo, 1 h; how it was run: as §1
Lung [10] = experiment: Biodistribution in Kunming mouse lung at 1 uCi, iv after 240 mins by gamma counting; type: ADME, organism-based; conditions: in vivo, 4 h; how it was run: as §1
Spleen [11] = experiment: Biodistribution in Kunming mouse spleen at 1 uCi, iv after 240 mins by gamma counting; type: ADME, organism-based; conditions: in vivo, 4 h; how it was run: as §1
Lung [12] = experiment: Biodistribution in Kunming mouse lung at 1 uCi, iv after 120 mins by gamma counting; type: ADME, organism-based; conditions: in vivo, 2 h; how it was run: as §1
Brain [13] = experiment: Biodistribution in Kunming mouse brain at 1 uCi, iv after 60 mins by gamma counting; type: ADME, organism-based; conditions: in vivo, 1 h; how it was run: as §1
Spleen [14] = experiment: Biodistribution in Kunming mouse spleen at 1 uCi, iv after 15 mins by gamma counting; type: ADME, organism-based; conditions: in vivo, 0.25 h; how it was run: as §1
Muscle tissue [15] = experiment: Biodistribution in Kunming mouse muscle at 1 uCi, iv after 60 mins by gamma counting; type: ADME, organism-based; conditions: in vivo, 1 h; how it was run: as §1
Liver [16] = experiment: Biodistribution in Kunming mouse liver at 1 uCi, iv after 30 mins by gamma counting; type: ADME, organism-based; conditions: in vivo, 0.5 h; how it was run: as §1
Stomach [17] = experiment: Biodistribution in Kunming mouse stomach assessed per organ at 1 uCi, iv after 120 mins by gamma counting; type: ADME, organism-based; conditions: in vivo, 2 h; how it was run: as §2
Heart [18] = experiment: Biodistribution in Kunming mouse heart at 1 uCi, iv after 120 mins by gamma counting; type: ADME, organism-based; conditions: in vivo, 2 h; how it was run: as §1
Lung [19] = experiment: Biodistribution in Kunming mouse lung at 1 uCi, iv after 2 mins by gamma counting; type: ADME, organism-based; conditions: in vivo; how it was run: as §1
Kidney [20] = experiment: Biodistribution in Kunming mouse kidney at 1 uCi, iv after 60 mins by gamma counting; type: ADME, organism-based; conditions: in vivo, 1 h; how it was run: as §1
Brain [21] = experiment: Biodistribution in Kunming mouse brain at 1 uCi, iv after 30 mins by gamma counting; type: ADME, organism-based; conditions: in vivo, 0.5 h; how it was run: as §1
Stomach [22] = experiment: Biodistribution in Kunming mouse stomach assessed per organ at 1 uCi, iv after 2 mins by gamma counting; type: ADME, organism-based; conditions: in vivo; how it was run: as §2
Stomach [23] = experiment: Biodistribution in Kunming mouse stomach assessed per organ at 1 uCi, iv after 60 mins by gamma counting; type: ADME, organism-based; conditions: in vivo, 1 h; how it was run: as §2
Liver [24] = experiment: Biodistribution in Kunming mouse liver at 1 uCi, iv after 2 mins by gamma counting; type: ADME, organism-based; conditions: in vivo; how it was run: as §1
Stomach [25] = experiment: Biodistribution in Kunming mouse stomach assessed per organ at 1 uCi, iv after 240 mins by gamma counting; type: ADME, organism-based; conditions: in vivo, 4 h; how it was run: as §2
Kidney [26] = experiment: Biodistribution in Kunming mouse kidney at 1 uCi, iv after 2 mins by gamma counting; type: ADME, organism-based; conditions: in vivo; how it was run: as §1
[27] = Octanol-phosphate buffer partition coefficient, log D of the compound at pH 7.4; type: physicochemical
How it was run: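 Radioiodinated tracer partitioned between n-octanol and PBS at pH 7.4; log D reported as mean ± SD.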

Kidney [28] = experiment: Biodistribution in Kunming mouse kidney at 1 uCi, iv after 30 mins by gamma counting; type: ADME, organism-based; conditions: in vivo, 0.5 h; how it was run: as §1
Liver [29] = experiment: Biodistribution in Kunming mouse liver at 1 uCi, iv after 240 mins by gamma counting; type: ADME, organism-based; conditions: in vivo, 4 h; how it was run: as §1
Blood [30] = experiment: Biodistribution in Kunming mouse blood at 1 uCi, iv after 30 mins by gamma counting; type: ADME, organism-based; conditions: in vivo, 0.5 h; how it was run: as §1
Blood [31] = experiment: Biodistribution in Kunming mouse blood at 1 uCi, iv after 240 mins by gamma counting; type: ADME, organism-based; conditions: in vivo, 4 h; how it was run: as §1
Muscle tissue [32] = experiment: Biodistribution in Kunming mouse muscle at 1 uCi, iv after 15 mins by gamma counting; type: ADME, organism-based; conditions: in vivo, 0.25 h; how it was run: as §1
Spleen [33] = experiment: Biodistribution in Kunming mouse spleen at 1 uCi, iv after 120 mins by gamma counting; type: ADME, organism-based; conditions: in vivo, 2 h; how it was run: as §1
Stomach [34] = experiment: Biodistribution in Kunming mouse stomach assessed per organ at 1 uCi, iv after 15 mins by gamma counting; type: ADME, organism-based; conditions: in vivo, 0.25 h; how it was run: as §2
Blood [35] = experiment: Biodistribution in Kunming mouse blood at 1 uCi, iv after 2 mins by gamma counting; type: ADME, organism-based; conditions: in vivo; how it was run: as §1
Heart [36] = experiment: Biodistribution in Kunming mouse heart at 1 uCi, iv after 240 mins by gamma counting; type: ADME, organism-based; conditions: in vivo, 4 h; how it was run: as §1
Spleen [37] = experiment: Biodistribution in Kunming mouse spleen at 1 uCi, iv after 30 mins by gamma counting; type: ADME, organism-based; conditions: in vivo, 0.5 h; how it was run: as §1
Liver [38] = experiment: Biodistribution in Kunming mouse liver at 1 uCi, iv after 15 mins by gamma counting; type: ADME, organism-based; conditions: in vivo, 0.25 h; how it was run: as §1
Liver [39] = experiment: Biodistribution in Kunming mouse liver at 1 uCi, iv after 60 mins by gamma counting; type: ADME, organism-based; conditions: in vivo, 1 h; how it was run: as §1
Brain [40] = experiment: Biodistribution in Kunming mouse brain at 1 uCi, iv after 15 mins by gamma counting; type: ADME, organism-based; conditions: in vivo, 0.25 h; how it was run: as §1
Liver [41] = experiment: Biodistribution in Kunming mouse liver at 1 uCi, iv after 120 mins by gamma counting; type: ADME, organism-based; conditions: in vivo, 2 h; how it was run: as §1
Heart [42] = experiment: Biodistribution in Kunming mouse heart at 1 uCi, iv after 2 mins by gamma counting; type: ADME, organism-based; conditions: in vivo; how it was run: as §1
Blood [43] = experiment: Biodistribution in Kunming mouse blood at 1 uCi, iv after 15 mins by gamma counting; type: ADME, organism-based; conditions: in vivo, 0.25 h; how it was run: as §1
Lung [44] = experiment: Biodistribution in Kunming mouse lung at 1 uCi, iv after 30 mins by gamma counting; type: ADME, organism-based; conditions: in vivo, 0.5 h; how it was run: as §1
Spleen [45] = experiment: Biodistribution in Kunming mouse spleen at 1 uCi, iv after 2 mins by gamma counting; type: ADME, organism-based; conditions: in vivo; how it was run: as §1
Heart [46] = experiment: Biodistribution in Kunming mouse heart at 1 uCi, iv after 60 mins by gamma counting; type: ADME, organism-based; conditions: in vivo, 1 h; how it was run: as §1
Kidney [47] = experiment: Biodistribution in Kunming mouse kidney at 1 uCi, iv after 240 mins by gamma counting; type: ADME, organism-based; conditions: in vivo, 4 h; how it was run: as §1
Heart [48] = experiment: Biodistribution in Kunming mouse heart at 1 uCi, iv after 30 mins by gamma counting; type: ADME, organism-based; conditions: in vivo, 0.5 h; how it was run: as §1
Muscle tissue [49] = experiment: Biodistribution in Kunming mouse muscle at 1 uCi, iv after 30 mins by gamma counting; type: ADME, organism-based; conditions: in vivo, 0.5 h; how it was run: as §1
Muscle tissue [50] = experiment: Biodistribution in Kunming mouse muscle at 1 uCi, iv after 2 mins by gamma counting; type: ADME, organism-based; conditions: in vivo; how it was run: as §1
Brain [51] = experiment: Biodistribution in Kunming mouse brain at 1 uCi, iv after 2 mins by gamma counting; type: ADME, organism-based; conditions: in vivo; how it was run: as §1
Muscle tissue [52] = experiment: Biodistribution in Kunming mouse muscle at 1 uCi, iv after 240 mins by gamma counting; type: ADME, organism-based; conditions: in vivo, 4 h; how it was run: as §1
Kidney [53] = experiment: Biodistribution in Kunming mouse kidney at 1 uCi, iv after 15 mins by gamma counting; type: ADME, organism-based; conditions: in vivo, 0.25 h; how it was run: as §1
Brain [54] = experiment: Biodistribution in Kunming mouse brain at 1 uCi, iv after 240 mins by gamma counting; type: ADME, organism-based; conditions: in vivo, 4 h; how it was run: as §1
Kidney [55] = experiment: Biodistribution in Kunming mouse kidney at 1 uCi, iv after 120 mins by gamma counting; type: ADME, organism-based; conditions: in vivo, 2 h; how it was run: as §1
Brain [56] = experiment: Biodistribution in Kunming mouse brain at 1 uCi, iv after 120 mins by gamma counting; type: ADME, organism-based; conditions: in vivo, 2 h; how it was run: as §1

Ki [1]: 18.9 nM
SMILES: O=C(/C=C/c1ccccc1)n1ccc2cc(Br)ccc21

Drug uptake (Lung [2]): 6.73 % ID/g
Drug uptake (Heart [3]): 2.9 % ID/g
Drug uptake (Muscle tissue [4]): 0.84 % ID/g
Drug uptake (Spleen [5]): 1.85 % ID/g
Drug uptake (Blood [6]): 1.61 % ID/g
Drug uptake (Lung [7]): 2.66 % ID/g
Drug uptake (Stomach [8]): 1.72 %ID
Drug uptake (Blood [9]): 2.88 % ID/g
Drug uptake (Lung [10]): 1.27 % ID/g
Drug uptake (Spleen [11]): 0.59 % ID/g
Drug uptake (Lung [12]): 2.1 % ID/g
Drug uptake (Brain [13]): 0.77 % ID/g
Drug uptake (Spleen [14]): 2.44 % ID/g
Drug uptake (Muscle tissue [15]): 1.06 % ID/g
Drug uptake (Liver [16]): 6.48 % ID/g
Drug uptake (Stomach [17]): 2.29 %ID
Drug uptake (Heart [18]): 0.99 % ID/g
Drug uptake (Lung [19]): 14.5 % ID/g
Drug uptake (Kidney [20]): 6.14 % ID/g
Drug uptake (Brain [21]): 1.57 % ID/g
Drug uptake (Stomach [22]): 1.09 %ID
Drug uptake (Stomach [23]): 2.08 %ID
Drug uptake (Liver [24]): 15.89 % ID/g
Drug uptake (Stomach [25]): 1.3 %ID
Drug uptake (Kidney [26]): 11.22 % ID/g
logD [27]: 2.53
Drug uptake (Kidney [28]): 10.16 % ID/g
Drug uptake (Liver [29]): 2.23 % ID/g
Drug uptake (Blood [30]): 3.75 % ID/g
Drug uptake (Blood [31]): 1.07 % ID/g
Drug uptake (Muscle tissue [32]): 2.47 % ID/g
Drug uptake (Spleen [33]): 0.63 % ID/g
Drug uptake (Stomach [34]): 1.52 %ID
Drug uptake (Blood [35]): 14.13 % ID/g
Drug uptake (Heart [36]): 0.61 % ID/g
Drug uptake (Spleen [37]): 1.71 % ID/g
Drug uptake (Liver [38]): 7.73 % ID/g
Drug uptake (Liver [39]): 4.09 % ID/g
Drug uptake (Brain [40]): 1.98 % ID/g
Drug uptake (Liver [41]): 4.86 % ID/g
Drug uptake (Heart [42]): 10.72 % ID/g
Drug uptake (Blood [43]): 3.91 % ID/g
Drug uptake (Lung [44]): 4.88 % ID/g
Drug uptake (Spleen [45]): 4.08 % ID/g
Drug uptake (Heart [46]): 1.53 % ID/g
Drug uptake (Kidney [47]): 2.22 % ID/g
Drug uptake (Heart [48]): 2.07 % ID/g
Drug uptake (Muscle tissue [49]): 2.06 % ID/g
Drug uptake (Muscle tissue [50]): 3.97 % ID/g
Drug uptake (Brain [51]): 2 % ID/g
Drug uptake (Muscle tissue [52]): 0.19 % ID/g
Drug uptake (Kidney [53]): 9.68 % ID/g
Drug uptake (Brain [54]): 0.17 % ID/g
Drug uptake (Kidney [55]): 3.54 % ID/g
Drug uptake (Brain [56]): 0.33 % ID/g
SMILES: O=C(/C=C/c1ccccc1)n1ccc2cc([125I])ccc21
